From ChEMBL document CHEMBL1126323, “Inhibitors of protein kinase C. 2. Substituted bisindolylmaleimides with improved potency and selectivity” (J Med Chem, 1992)

Biological target: not listed separately
Experiment: Inhibition of c-AMP dependent protein kinase A (PKA) in bovine heart
Outline: (§1)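 Kinase assay on PKA isolated from bovine heart, run by a method described earlier. Each data point was done in triplicate. IC50 values are the mean of at least two independent assays.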

Structure (SMILES)	IC50
CN(C)CCCn1cc(C2=C(c3cn(C)c4ccccc34)C(=O)NC2=O)c2ccccc21	25.6 µM
Cn1cc(C2=C(c3cn(CCC[N+](C)(C)C)c4ccccc34)C(=O)NC2=O)c2ccccc21	64.5 µM
Cn1cc(C2=C(c3cn(CCO)c4ccccc34)C(=O)NC2=O)c2ccccc21	22.1 µM

Second part, the compound after the results:

IC50	Structure (SMILES)
21.3 µM	Cn1cc(C2=C(c3cn(CCCCCO)c4ccccc34)C(=O)NC2=O)c2ccccc21
18.4 µM	Cn1cc(C2=C(c3cn(CCCCO)c4ccccc34)C(=O)NC2=O)c2ccccc21
14.2 µM	Cn1cc(C2=C(c3cn(CCCO)c4ccccc34)C(=O)NC2=O)c2ccccc21
11.9 µM	CNCCCn1cc(C2=C(c3cn(C)c4ccccc34)C(=O)NC2=O)c2ccccc21
10.4 µM	Cn1cc(C2=C(c3cn(CCCCCN)c4ccccc34)C(=O)NC2=O)c2ccccc21
9.3 µM	Cn1cc(C2=C(c3cn(CCCCN)c4ccccc34)C(=O)NC2=O)c2ccccc21
8.9 µM	Cn1cc(C2=C(c3cn(CCN)c4ccccc34)C(=O)NC2=O)c2ccccc21
7.4 µM	Cn1cc(C2=C(c3cn(CCCCC(=N)N)c4ccccc34)C(=O)NC2=O)c2ccccc21
5.2 µM	Cn1cc(C2=C(c3cn(CCCN)c4ccccc34)C(=O)NC2=O)c2ccccc21
2.9 µM	Cn1cc(C2=C(c3cn(CCCN=C(N)N)c4ccccc34)C(=O)NC2=O)c2ccccc21

Biological target: Protein kinase C (PKC)
Experiment: Inhibition of protein kinase C (PKC) in rat brain
Format: tissue-based
Outline: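 PKC from rat brain was assayed by a method described earlier. Each data point was done in triplicate. IC50 is the mean of at least two independent determinations.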

Structure (SMILES)	IC50
Cn1cc(C2=C(c3cn(CCCCCSC(=N)N)c4ccccc34)C(=O)NC2=O)c2ccccc21	0.047 µM
Cn1cc(C2=C(c3cn(CCCCSC(=N)N)c4ccccc34)C(=O)NC2=O)c2ccccc21	0.028 µM
Cn1cc(C2=C(c3cn(CCSC(=N)N)c4ccccc34)C(=O)NC2=O)c2ccccc21	0.041 µM
CN(C)CCCn1cc(C2=C(c3cn(C)c4ccccc34)C(=O)NC2=O)c2ccccc21	0.045 µM
Cn1cc(C2=C(c3cn(CCCSC(=N)N)c4ccccc34)C(=O)NC2=O)c2ccccc21 [BISINDOLYLMALEIMIDE IX]	0.01 µM
Cn1cc(C2=C(c3cn(CCC/N=C(\N)N[N+](=O)[O-])c4ccccc34)C(=O)NC2=O)c2ccccc21	0.026 µM
Cn1cc(C2=C(c3cn(CCC[N+](C)(C)C)c4ccccc34)C(=O)NC2=O)c2ccccc21	0.093 µM
Cn1cc(C2=C(c3cn(CCO)c4ccccc34)C(=O)NC2=O)c2ccccc21	0.34 µM

Results, then the compound that gave them:

IC50	Structure (SMILES)
0.28 µM	Cn1cc(C2=C(c3cn(CCCCCO)c4ccccc34)C(=O)NC2=O)c2ccccc21
0.17 µM	Cn1cc(C2=C(c3cn(CCCCO)c4ccccc34)C(=O)NC2=O)c2ccccc21
0.13 µM	Cn1cc(C2=C(c3cn(CCCO)c4ccccc34)C(=O)NC2=O)c2ccccc21
0.035 µM	CNCCCn1cc(C2=C(c3cn(C)c4ccccc34)C(=O)NC2=O)c2ccccc21
0.076 µM	Cn1cc(C2=C(c3cn(CCCCCN)c4ccccc34)C(=O)NC2=O)c2ccccc21
0.055 µM	Cn1cc(C2=C(c3cn(CCCCN)c4ccccc34)C(=O)NC2=O)c2ccccc21
0.064 µM	Cn1cc(C2=C(c3cn(CCN)c4ccccc34)C(=O)NC2=O)c2ccccc21
0.031 µM	Cn1cc(C2=C(c3cn(CCCCC(=N)N)c4ccccc34)C(=O)NC2=O)c2ccccc21
0.075 µM	Cn1cc(C2=C(c3cn(CCCN)c4ccccc34)C(=O)NC2=O)c2ccccc21
0.019 µM	Cn1cc(C2=C(c3cn(CCCN=C(N)N)c4ccccc34)C(=O)NC2=O)c2ccccc21

Biological target: not listed separately
Experiment: Inhibition of protein kinase A (PKA) in bovine heart
Outline: as §1

IC50	Structure (SMILES)
4.6 µM	Cn1cc(C2=C(c3cn(CCCCCSC(=N)N)c4ccccc34)C(=O)NC2=O)c2ccccc21
2.7 µM	Cn1cc(C2=C(c3cn(CCCCSC(=N)N)c4ccccc34)C(=O)NC2=O)c2ccccc21
12.1 µM	Cn1cc(C2=C(c3cn(CCSC(=N)N)c4ccccc34)C(=O)NC2=O)c2ccccc21
0.9 µM	Cn1cc(C2=C(c3cn(CCCSC(=N)N)c4ccccc34)C(=O)NC2=O)c2ccccc21 [BISINDOLYLMALEIMIDE IX]

Structure (SMILES)	IC50
Cn1cc(C2=C(c3cn(CCC/N=C(\N)N[N+](=O)[O-])c4ccccc34)C(=O)NC2=O)c2ccccc21	4.9 µM
